According to paper PMC8556345 (Cell, 2021):
Where no end group is shown, it is not given here.

Assays:
ACx Pyr cells = experiment: IPSC frequency, ACx Pyr cells; assay type: cell-based, mouse; details: GRP bath, NBQX and CPP
Summary of the method: (§1)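 Whole-cell voltage clamp at −70 mV in acute coronal slices at 30-32°C, with 3-4 MΩ pipettes. The pipette held K⁺-based high-Cl⁻ solution (127.5 mM KCl, pH 7.3), and the bath held NBQX and CPP at 10 μM each.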

ACx SST cells [1] = experiment: EPSC frequency, ACx SST cells; assay type: cell-based, mouse; details: GRP bath, gabazine; n = 11
Summary of the method: (§2)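 Acute coronal slices were incubated in oxygenated Ringer's at 32°C for ~15 min, then held at RT. SST and PVALB cells were identified in Sst-EGFP or Pvalb-EGFP mice. Whole-cell recordings were made at 30-32°C, voltage-clamped at −70 mV, with K⁺-gluconate low-Cl⁻ pipette solution and 10 μM gabazine.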

ACx PVALB cells [2] = experiment: EPSC frequency, ACx PVALB cells; assay type: cell-based, mouse; details: GRP bath, gabazine; n = 10
Summary of the method: as §2

ACx SST cells [3] = experiment: whole-cell current-clamp, membrane potential, ACx SST cells; assay type: cell-based, mouse; details: ACx (and M1), compared to VIP cells
motor cortex SST cells [4] = experiment: IPSC frequency, motor cortex SST cells; assay type: cell-based, mouse; details: GRP bath, NBQX and CPP
Summary of the method: as §1

[5] = tested on: grpLight (GRPR/cpGFP sensor); experiment: grpLight GRP sensor characterization; assay type: cell-based, human
motor cortex SST cells [6] = experiment: whole-cell current-clamp, membrane potential, motor cortex SST cells; assay type: cell-based, mouse; details: GRP; bath with NBQX, CPP, gabazine, CGP and TTX; 10 cells
motor cortex PVALB cells [7] = experiment: whole-cell current-clamp, membrane potential, motor cortex PVALB cells; assay type: cell-based, mouse; details: GRP; bath with NBQX, CPP, gabazine, CGP and TTX; 15 cells
ACx PVALB cells [8] = experiment: IPSC frequency, ACx PVALB cells; assay type: cell-based, mouse; details: GRP bath, NBQX and CPP, TTX-sensitive; n=10
[9] = tested on: Vip+ and glutamatergic cells, motor cortex; experiment: immediate early gene; assay type: in vivo, mouse
Summary of the method: (§3)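 Brains were frozen 45 min later for Fos and Npas4 FISH. Expression was the cell area covered by label, in manually drawn ROIs across all layers, 2-3 slices per mouse. Right-hemisphere values were normalized to the left-hemisphere mean per cell type.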

[10] = tested on: Sst+ and Pvalb+ cells, motor cortex; experiment: immediate early gene; assay type: in vivo, mouse
Summary of the method: as §3

[11] = tested on: auditory cortex VIP cells; experiment: GCaMP acute slice Ca2+ imaging, ACx VIP cells; assay type: cell-based, mouse
GRP receptor (GRPR) [12] = details: ref Kroog et al., 1995; cited from earlier work
ACx VIP cells [13] = experiment: in vivo fiber photometry of GCaMP in ACx VIP cells, cannula infusion; set-up: species or system mouse; details: 2 μl, 300 μM GRP and TAMRA-GRP, 100 nl/min into visual cortex; n = 3 (grpLight1.2) and 8 (GCaMP) mice
Summary of the method: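 Decay was corrected by an exponential fit to trace minima (5000-point sliding window). Autofluorescence measured in fluorophore-free implanted mice was subtracted, and GCaMP was normalized to mean mBeRFP fluorescence.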

[14] = tested on: ACx pyramidal (Pyr) cells; experiment: whole-cell current-clamp, membrane potential, ACx pyramidal cells; assay type: cell-based, mouse; details: ACx (and M1), compared to VIP cells
SST cells = experiment: EPSC frequency, SST cells, ACx and M1 together; assay type: cell-based, mouse; details: GRP bath
Summary of the method: as §2

M1 PVALB cells = experiment: EPSC frequency, M1 PVALB cells; assay type: cell-based, mouse; details: GRP bath, gabazine; n = 10
Summary of the method: as §2

ACx PVALB cells [15] = experiment: whole-cell current-clamp, membrane potential, ACx PVALB cells; assay type: cell-based, mouse
motor cortex PVALB cells [16] = experiment: IPSC frequency, motor cortex PVALB cells; assay type: cell-based, mouse; details: GRP bath, NBQX and CPP
Summary of the method: as §1

L3/4 ACx VIP cells = experiment: spike probability of VIP cells upon optogenetic stimulation of thalamic inputs; assay type: cell-based, mouse
Summary of the method: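 L3/4 auditory cortex VIP cells, identified by EGFP in Vip-EGFP or Vip-IRES-Cre x H2B-EGFP mice, were recorded whole-cell in current clamp with low-Cl⁻ K⁺-based solution at 30-32°C. Thalamic inputs were stimulated with 1 s bursts of 5 ms light pulses at 20 Hz every 20 s. […] Spontaneous and evoked spikes were counted.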

ACx SST cells [17] = experiment: IPSC frequency, ACx SST cells; assay type: cell-based, mouse; details: GRP bath, NBQX and CPP, TTX-sensitive; n=10
ACx VIP cells [18] = experiment: whole-cell current-clamp, membrane potential, ACx VIP cells; assay type: cell-based, mouse
[19] = tested on: motor cortex pyramidal cells; experiment: whole-cell current-clamp, membrane potential, motor cortex pyramidal cells; assay type: cell-based, mouse; details: GRP; bath with NBQX, CPP, gabazine, CGP and TTX; 10 cells
M1 SST cells = experiment: EPSC frequency, M1 SST cells; assay type: cell-based, mouse; details: GRP bath, gabazine; n = 9
Summary of the method: as §2

[20] = tested on: motor cortex (M1) VIP cells; experiment: whole-cell current-clamp, membrane potential, motor cortex VIP cells; assay type: cell-based, mouse; details: CPP, gabazine
grpLight in ACx = experiment: in vivo dual-color photometry of grpLight and TAMRA-GRP, diffusion in cortex; set-up: species or system mouse; details: infusion into distant cortical area
[21] = TAMRA-GRP imaging in acute brain slices, flow-in delay; set-up: species or system mouse; details: 300 nM, bath
Summary of the method: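 Non-fluorescent acute brain slices were imaged through a 650/100 nm emission filter. […] Arrival in the bath was defined as the first time point at which fluorescence rose 2 SD above baseline.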

GRP receptor (GRPR) [22] = experiment: binding to GRP receptor; details: statement in method; no data shown
[23] = 1372 responding VIP cells, male auditory cortex, GRP bath
[24] = 300 nM GRP, male mice, NBQX, CGP

VSTGAGGGTVLAKMYPRGSHWAVGHLM-NH2 [GRP, gastrin-releasing peptide]
Pyr cells with increased IPSC frequency (ACx Pyr cells): 1 out of 10 | mean increase in EPSC frequency, ACx SST (ACx SST cells [1]): 1.86 ± 1.15 Hz | mean increase in EPSC frequency, ACx PVALB (ACx PVALB cells [2]): 1.95 ± 1.43 Hz | GRP-evoked depolarization, SST cells (ACx SST cells [3]): significantly smaller than in VIP cells | SST cells with increased IPSC frequency, M1 (motor cortex SST cells [4]): 4 out of 10 | mean increase in IPSC frequency, M1 SST (motor cortex SST cells [4]; n = 10): 13.28 ± 5.97 Hz | concentrations detectable by grpLight [5]: nanomolar concentrations | depolarization, motor cortex SST (motor cortex SST cells [6]): 1.39 ± 0.74 mV | depolarization, motor cortex PVALB (motor cortex PVALB cells [7]): 1.78 ± 0.45 mV | PVALB cells with increased IPSC frequency (ACx PVALB cells [8]): 40% | Npas4 expression in Vip-IRES-Cre;Grpr fl/y mice ([9]; 3 μM GRP into M1, vs control mice): significantly smaller | Npas4 expression, Vip+ and glutamatergic cells ([9]; 3 μM GRP into right M1): significantly increased expression | Fos expression ipsilateral to injection, Vip+ and glutamatergic cells ([9]; 200 nl of 3 μM GRP into right M1, anaesthetized mice, FISH at 45 min): strong increase in Fos | Npas4 expression, Sst+ and Pvalb+ cells ([10]; 3 μM GRP into right M1): but not Sst^+ and Pvalb^+ cells | Fos expression, Sst+ and Pvalb+ cells ([10]; 200 nl of 3 μM GRP into right M1): without changes in expression | GCaMP peak latency [11, 23]: 156.9 ± 1.5 s | GCaMP response start [11, 23]: 99.4 ± 0.9 s | lowest concentration that increased GCaMP fluorescence in most VIP cells ([11]; ACx of male and female mice and M1, bath application): 3 nM | cells with Ca2+ oscillations with TTX ([11]; GRP, with TTX): 14% | VIP cells with phasic (oscillatory) GCaMP fluctuations ([11]; GRP, without TTX, NBQX, CPP, gabazine, CGP): 26% | GCaMP fluorescence change ΔF/FKCl, female ([11]; median (IQR), female auditory cortex, 580 cells in 14 slices, 300 nM GRP, 2 min, 32°C): 11.8 (15.6) % ΔF/FKCl | latency of Ca2+ increases after TAMRA-GRP levels increased ([11]; start GCaMP vs start TAMRA-GRP): 12 s | binding to GRPR (GRP receptor (GRPR) [12]): high affinity and selectivity | onset of functional effect on VIP cell Ca2+ vs grpLight detection (ACx VIP cells [13]): functional effects on these cells in vivo well before photometric detection of changes in grpLight fluorescence | GRP-evoked depolarization, Pyr cells [14]: significantly smaller than in VIP cells | effect on EPSC frequency (SST cells; SST and PVALB cells): hardly affected | SST cells with increased EPSC frequency (SST cells; gabazine): 2 out of 20 | mean increase in EPSC frequency, M1 PVALB (M1 PVALB cells): 0.69 ± 0.80 Hz | GRP-evoked depolarization, PVALB cells (ACx PVALB cells [15]; ACx (and M1), compared to VIP cells): significantly smaller than in VIP cells | PVALB cell depolarization vs control recordings without GRP (ACx PVALB cells [15]; Fig. S3D): No significant difference | PVALB cells with increased IPSC frequency, M1 (motor cortex PVALB cells [16]): 3 out of 10 | mean increase in IPSC frequency, M1 PVALB (motor cortex PVALB cells [16]; n = 10): 4.59 ± 2.00 Hz | average spontaneous spike rate prior to stimulation, after GRP (L3/4 ACx VIP cells; 0 ± 0 Hz before GRP, n = 5 cells): 0.09 ± 0.08 Hz | average evoked spike probability after GRP (L3/4 ACx VIP cells; 300 nM GRP bath for 2 min, 14 ± 9% before GRP, 5 ms pulses at 20 Hz, n = 5 cells): 52 ± 16% | effect on spontaneous spike rate prior to stimulation onset (L3/4 ACx VIP cells; GRP bath): without increasing spontaneous spike rate | effect on evoked spike probability (L3/4 ACx VIP cells; optogenetic stimulation of thalamo-cortical afferents): significantly increased the evoked spike probability | SST cells with increased IPSC frequency (ACx SST cells [17]): 60% | depolarization in female compared to male mice (ACx VIP cells [18]; 300 nM GRP): non-significantly larger depolarization compared to male mice | mean depolarization, female mice (ACx VIP cells [18]; 300 nM GRP, bath NBQX, CPP, gabazine, CGP and TTX, mean ± SEM, 10 cells (Fig. S3C)): 8.62 ±1.11 mV | duration of burst-like firing activity (ACx VIP cells [18]; 300 nM for 2 min, male mice): > 1 min | neurons with long-lasting burst-like firing activity (ACx VIP cells [18]; 300 nM for 2 min, male mice): 3 out of 10 | VIP cells that depolarize upon GRP bath application (ACx VIP cells [18]; 300 nM for 2 min, male mice, acute slices, 30-32°C): 7 out of 10 | dependence of depolarization on concentration (ACx VIP cells [18]; Fig. 3C, 6-10 cells per group): concentration-dependent | depolarization, motor cortex pyramidal [19]: 0.56 ± 0.49 mV | mean increase in EPSC frequency, M1 SST (M1 SST cells): 1.61 ± 0.97 Hz | M1 VIP neurons with burst-like activity [20, 24]: 3 out of 10 | VIP cells in M1 that depolarized [20, 24]: 9 out of 10 | depolarization, motor cortex VIP ([20]; GRP, bath with NBQX, CGP and TTX, 6 cells): 9.38 ± 1.28 mV

VSTGAGGGTVLAKMYPRGSHWAVGHLM-NH2 [TAMRA-GRP]
grpLight fluorescence change in ACx following infusion (grpLight in ACx): long-lasting increases minutes after the start of GRP infusion | TAMRA-GRP fluorescence peak latency, range ([21]; 3 slices, range): 156.4 to 162.8 s | TAMRA-GRP fluorescence response start, range ([21]; 3 slices, range): 79 to 95 s | TAMRA-GRP fluorescence peak latency ([21]; mean of 3 slices): 160.3 s | TAMRA-GRP fluorescence response start ([21]; mean of 3 slices): 87.4 s | efficiency as GRPR ligand (GRP receptor (GRPR) [22]): very inefficient GRPR ligand
